This passage reports IC50 and EC50 results from ChEMBL document CHEMBL1157227, “Cytotoxic pregnane steroids from the formosan soft coral Stereonephthya crystalliana” (J Nat Prod, 2006).

Structures are written as SMILES. ≈ marks a conversion by molar mass, not a printed value.

The subject of one assay is P388. Kind of assay: Cytotoxicity against mouse P388 cells. The assay is classed as functional, cell-based. The method in brief: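 P-388 mouse lymphocytic leukemia cells provided by an academic lab; in vitro cytotoxicity by a previously described procedure; result given as ED50 in µg/mL, with ED50 ≤ 4.0 µg/mL taken as significant for pure compounds.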
The test system of a further assay is HT-29. Put plainly: Cytotoxicity against human HT29 cells. The assay is classed as functional. The note with it: read-out: ED50 (the source's name). The gist of the method: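 HT-29 human colon adenocarcinoma cells from ATCC; in vitro cytotoxicity by a previously described procedure; result given as ED50 in µg/mL, with ED50 ≤ 4.0 µg/mL taken as significant for pure compounds.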

Broadly, the IC50 is the midpoint of a concentration-inhibition curve. Higher therefore signals weaker potency in that assay. `C=C[C@H]1CC[C@H]2[C@@H]3CC[C@H]4C[C@@H](O[C@@H]5O[C@@H](C)[C@@H](OC(C)=O)[C@@H](O)[C@@H]5O)CC[C@]4(CO)[C@H]3CC[C@]12C` [STEREONSTEROID C]: the half-maximal inhibitory concentration (IC50) in the assay with P388 came out at 3.1 µg/mL (≈ 6.12 µM). In the assay on HT-29, the EC50 came to 2.7 µg/mL (≈ 5.33 µM).
In the assay with P388, `C=C[C@H]1CC[C@H]2[C@@H]3CC[C@H]4C[C@@H](O[C@@H]5OC[C@@H](O)[C@H](O)[C@H]5O)CC[C@]4(C)[C@H]3CC[C@]12C` [STEREONSTEROID I] came in with an IC50 of 5.9 µg/mL (≈ 13.6 µM). The EC50 with HT-29 came to 7.7 µg/mL (≈ 17.7 µM).
For the compound `C=C[C@H]1CC[C@H]2[C@@H]3CC[C@H]4C[C@@H](OC(C)=O)CC[C@]4(C=O)[C@H]3CC[C@]12C` [STEREONSTEROID B], in the assay with P388, the IC50 came to 1.6 µg/mL (≈ 4.46 µM). The EC50 with HT-29 was 1.7 µg/mL (≈ 4.74 µM).
In the same order, the values of `C=C[C@H]1CC[C@H]2[C@@H]3CC[C@H]4C[C@@H](O[C@@H]5O[C@@H](C)[C@@H](OC(C)=O)[C@@H](O)[C@@H]5O)CC[C@]4(COC(C)=O)[C@H]3CC[C@]12C` [STEREONSTEROID D] are 4.9 µg/mL (≈ 8.93 µM) and 5.2 µg/mL (≈ 9.48 µM).
In the same order, the values of `C=C[C@H]1CC[C@H]2[C@@H]3CC[C@H]4C[C@@H](O[C@@H]5O[C@@H](C)[C@@H](OC(C)=O)[C@@H](O)[C@@H]5O)CC[C@]4(C=O)[C@H]3CC[C@]12C` [STEREONSTEROID E] are 3.8 µg/mL (≈ 7.53 µM) and 9.3 µg/mL (≈ 18.4 µM).
In the same order, the values of `C=C[C@H]1CC[C@H]2[C@@H]3CC=C4C[C@@H](O[C@@H]5O[C@@H](C)[C@@H](O)[C@@H](OC(C)=O)[C@@H]5O)CC[C@]4(C)[C@H]3CC[C@]12C` [STEREONSTEROID H] are 5.4 µg/mL (≈ 11.1 µM) and 5.3 µg/mL (≈ 10.8 µM).
As for `C=CC1CCC2C3CCC4CC(OC5OC(C)C(O)C(OC(C)=O)C5O)CCC4(C)C3CCC12C` (stereo not drawn), the IC50 in the assay on P388 was 13.3 µg/mL (≈ 27.1 µM). In addition, the EC50 in the assay on HT-29 is 6.2 µg/mL (≈ 12.6 µM).
In the same order, the values of `C=C[C@H]1CC[C@H]2[C@@H]3CC[C@H]4C[C@@H](O)CC[C@]4(CO)[C@H]3CC[C@]12C` [STEREONSTEROID A] are 3.5 µg/mL (≈ 11 µM) and 7.5 µg/mL (≈ 23.5 µM).
In the same order, the values of `C=C[C@H]1CC[C@H]2[C@@H]3CC[C@H]4C[C@@H](O[C@@H]5O[C@@H](C)[C@@H](OC(C)=O)[C@@H](O)[C@@H]5O)CC[C@]4(C)[C@H]3CC[C@]12C` [STEREONSTEROID F] are 9.4 µg/mL (≈ 19.2 µM) and 10.8 µg/mL (≈ 22 µM).
